Reference: ChEMBL document CHEMBL5325455, “Daphnanes diterpenes from the latex of Hura crepitans L. and their PKCζ-dependent anti-proliferative activity on colorectal cancer cells” (Bioorg Med Chem, 2023)
Active and inactive are the calls of the source. No cut-off for these calls is given here.

Assays:
Caco-2 [1] = assay: Upregulation of phosphorylated MEK at Ser217/221 level in human Caco-2 cells at 1 ug/ml preincubated for 30 mins with CRT0066854 hydrochloride followed by compound addition and measured after 48 hrs by Western blot analysis; type: functional, cell-based; conditions: dose 1.0 µg/ml
Summary of the method: (§1)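 Caco-2 cells (0.25 × 10^6/well) were treated at 1 µg/mL for 48 h, with or without 30 min pretreatment with 2.5 µM CRT0066854. Lysates (30 µg protein) were blotted for pSer217/221-MEK and total MEK, with actin as loading control. Detection was by ECL; n=2, t-test versus DMSO.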

Caco-2 [2] = assay: Induction of morphological changes in human Caco-2 cells at 1 ug/ml preincubated for 30 mins with CRT0066854 hydrochloride followed by compound addition and measured after 48 hrs by Hoechst 3342 and phalloidin staining based confocal microscopic analysis; type: functional, cell-based; conditions: dose 1.0 µg/ml
Summary of the method: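 CRT0066854 hydrochloride (2.5 µM) was added to Caco-2 cells 30 min before compound at 1 µg/mL. After 48 h, nuclei and actin cytoskeleton were labelled and confocal views taken with a 20X objective; duplicates from one experiment.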

Caco-2 [3] = assay: Downregulation of PKCalpha expression in human Caco-2 cells at 1 ug/ml incubated for 48 hrs by immunostaining based confocal microscopic analysis; type: functional, cell-based; conditions: dose 1.0 µg/ml
Summary of the method: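 Caco-2 cells were seeded at 40 000/well and treated for 48 h as in the viability assay. They were fixed in 3.7% PFA for 20 min and permeabilised in HBSS/0.5% Triton X100/1% BSA. Anti-PKCζ (1/50) or anti-PKCα (1/200) was applied overnight at 4°C, then Alexa 488 secondary for 45 min. Phalloidin and Hoechst counterstained the cells before confocal imaging; PKCα signal was quantified by immunofluorescence.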

Caco-2 [4] = assay: Cytotoxicity against human Caco-2 cells assessed as cell death; type: functional, cell-based
Caco-2 [5] = assay: Induction of apoptosis in human Caco-2 cells assessed as increase in active caspase 3 level; type: functional, cell-based
[6] = molecular target: RAC-alpha serine/threonine-protein kinase (Homo sapiens) (UniProt P31749); assay: Inhibition of AKT in human Caco-2 cells assessed as reduction in phosphorylation at serine 473 residue at 1 ug/ml incubated for 48 hrs by Western blot analysis; type: cell-based; conditions: dose 1.0 µg/ml
Summary of the method: (§2)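 Caco-2 cells (0.25 × 10^6/well) were treated at 1 µg/mL for 48 h and lysed in pH 7.4 Tris/NaCl/Triton/EDTA buffer with protease and phosphatase inhibitors. 30 µg protein was run per lane on 4–15% gels and blotted for pSer9-GSK3β, total GSK3β, pSer473-Akt, total Akt and β-catenin, with actin as loading control. Detection was by ECL; n=2, t-test versus DMSO.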

Caco-2 [7] = assay: Cytostatic activity against human Caco-2 cells assessed as inhibition of cell growth at 1 ug/ml preincubated for 15 mins with PKCalpha inhibitor, Go6976 followed by compound addition and measured after 48 hrs by MTS assay; type: functional, cell-based; conditions: dose 1.0 µg/ml
Summary of the method: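 Caco-2 cells (40 000/well) were pretreated with 0.2 µM Gö6976 for 15 min, then given compound at 1 µg/mL for 48 h. MTS absorbance was read at 490 nm and activity calculated relative to DMSO controls; triplicates, 1–3 independent experiments, two-way ANOVA.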

[8] = molecular target: Glycogen synthase kinase-3 beta (Homo sapiens) (UniProt P49841); assay: Inhibition of GSK3beta in human Caco-2 cells assessed as increase in phosphorylation at serine 9 residue at 1 ug/ml preincubated for 30 mins with CRT0066854 hydrochloride followed by compound addition and measured after 48 hrs by Western blot analysis; type: cell-based; conditions: dose 1.0 µg/ml
Summary of the method: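 Caco-2 cells were pretreated with 2.5 µM CRT0066854 hydrochloride for 30 min, then treated at 1 µg/mL for 48 h. Lysates (30 µg protein) were immunoblotted for pSer9-GSK3β and total GSK3β, with actin loading control and ECL detection; n=2.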

[9] = tested on: Colorectal epithelial cell; assay: Cytostatic activity against human Colorectal epithelial cells isolated from patient with well-differentiated colonic adenocarcinoma and undergone nine courses of chemotherapy cultured as organoids at 1 ug/ml incubated for 48 hrs by CellTiter-Glo luminescence assay; type: functional, cell-based; conditions: dose 1.0 µg/ml
Summary of the method: (§3)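 Primary colonic epithelial cells (3 control and 2 CRC patients) were expanded as organoids or spheroids in Matrigel with EGF/noggin/Wnt3a/R-spondin medium. Single cells were seeded at 2500/well and allowed 48 h to form colonoids, then exposed for 48 h at 0.01, 0.1 or 1 µg/mL, with 5FdU at 1 µg/mL as positive control. Viability was read by CellTiter-Glo luminescence versus DMSO or medium control.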

[10] = tested on: Colorectal epithelial cell; assay: Cytostatic activity against human Colorectal epithelial cells isolated from patient with well-differentiated colonic adenocarcinoma cultured as organoids at 1 ug/ml incubated for 48 hrs by CellTiter-Glo luminescence assay; type: functional, cell-based; conditions: dose 1.0 µg/ml; summary of the method: as §3
Caco-2 [11] = assay: Effect on phosphorylated MEK at Ser217/221 level in human Caco-2 cells at 1 ug/ml measured after 48 hrs by Western blot analysis; type: functional, cell-based; conditions: dose 1.0 µg/ml; summary of the method: as §1
[12] = tested on: Colorectal epithelial cell; assay: Cytostatic activity against human Colorectal epithelial cells isolated from patient with fistulized sigmoiditis cultured as organoids at 1 ug/ml incubated for 48 hrs by CellTiter-Glo luminescence assay; type: functional, cell-based; conditions: dose 1.0 µg/ml; summary of the method: as §3
[13] = Cytotoxicity against HIEC-6 cells assessed as inhibition of cell growth at 1 ug/ml incubated for 48 hrs by MTS assay; type: toxicity, cell-based; conditions: human, hiec-6, 48 h, dose 1 µg/ml
Summary of the method: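 HIEC6 cells were grown in OPTIMEM with GlutaMAX, Hepes and 10 ng/mL EGF and seeded at 60 000/well 48 h before dosing. Cells were exposed to 1 µg/mL for 48 h, and viability was read by MTS absorbance at 490 nm versus DMSO; 3 independent experiments, t-test.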

[14] = tested on: Colorectal epithelial cell; assay: Cytostatic activity against human Colorectal epithelial cells isolated from left colon of patient with recurrent diverticulitis cultured as organoids at 1 ug/ml incubated for 48 hrs by CellTiter-Glo luminescence assay; type: functional, cell-based; conditions: dose 1.0 µg/ml; summary of the method: as §3
Caco-2 [15] = assay: Induction of morphological changes in human Caco-2 cells assessed as cellular aggregation at 1 ug/ml preincubated for 15 mins with PKCalpha inhibitor, Go6976 followed by compound addition and measured after 48 hrs by immunostaining based confocal microscopic analysis; type: functional, cell-based; conditions: dose 1.0 µg/ml
Summary of the method: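 Caco-2 cells were given 0.2 µM Gö6976 for 15 min before compound at 1 µg/mL for 48 h. PKCα was immunostained, nuclei and cytoskeleton were labelled, and cells were imaged by confocal microscopy (20X objective) in duplicate from one experiment.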

Caco-2 [16] = assay: Effect on beta-catenin protein expression in human Caco-2 cells at 1 ug/ml incubated for 48 hrs by Western blot analysis; type: functional, cell-based; conditions: dose 1.0 µg/ml; summary of the method: as §2
Caco-2 [17] = assay: Induction of morphological changes in human Caco-2 cells assessed as reorganization of epithelial tissue architecture at 1 ug/ml incubated for 48 hrs by Hoechst 3342 and phalloidin staining based confocal microscopic analysis; type: functional, cell-based; conditions: dose 1.0 µg/ml
Summary of the method: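 Caco-2 cells (40 000/well) were exposed for 48 h, then fixed in 3.7% PFA and permeabilised with Triton X100/BSA. Actin was stained with phalloidin and nuclei with Hoechst 3342, and cells were viewed by confocal microscopy.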

Caco-2 [18] = assay: Cytostatic activity against human Caco-2 cells assessed as inhibition of cell growth at 1 ug/ml preincubated for 30 mins with CRT0066854 hydrochloride followed by compound addition and measured after 48 hrs by MTS assay; type: functional, cell-based; conditions: dose 1.0 µg/ml
Summary of the method: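 Caco-2 cells were pretreated for 30 min with CRT0066854 hydrochloride (2.5 µM; 0.625 and 1.25 µM also tested), then given compound at 1 µg/mL for 48 h. MTS absorbance was read at 490 nm relative to DMSO controls; n=3, t-test.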

Sequence of Glycogen synthase kinase-3 beta (Homo sapiens) (P49841 whole entry, looked up): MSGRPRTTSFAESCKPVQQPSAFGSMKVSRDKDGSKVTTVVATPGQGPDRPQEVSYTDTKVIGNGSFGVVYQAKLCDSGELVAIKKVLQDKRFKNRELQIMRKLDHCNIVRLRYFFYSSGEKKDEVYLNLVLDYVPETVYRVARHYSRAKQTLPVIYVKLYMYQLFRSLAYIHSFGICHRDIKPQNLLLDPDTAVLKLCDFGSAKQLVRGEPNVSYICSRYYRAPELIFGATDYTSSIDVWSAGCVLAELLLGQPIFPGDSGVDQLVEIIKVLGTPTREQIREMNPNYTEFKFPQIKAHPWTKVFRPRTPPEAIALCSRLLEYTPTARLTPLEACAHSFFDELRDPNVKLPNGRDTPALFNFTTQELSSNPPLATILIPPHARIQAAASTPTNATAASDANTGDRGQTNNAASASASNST
Sequence of RAC-alpha serine/threonine-protein kinase (Homo sapiens) (P31749 whole entry): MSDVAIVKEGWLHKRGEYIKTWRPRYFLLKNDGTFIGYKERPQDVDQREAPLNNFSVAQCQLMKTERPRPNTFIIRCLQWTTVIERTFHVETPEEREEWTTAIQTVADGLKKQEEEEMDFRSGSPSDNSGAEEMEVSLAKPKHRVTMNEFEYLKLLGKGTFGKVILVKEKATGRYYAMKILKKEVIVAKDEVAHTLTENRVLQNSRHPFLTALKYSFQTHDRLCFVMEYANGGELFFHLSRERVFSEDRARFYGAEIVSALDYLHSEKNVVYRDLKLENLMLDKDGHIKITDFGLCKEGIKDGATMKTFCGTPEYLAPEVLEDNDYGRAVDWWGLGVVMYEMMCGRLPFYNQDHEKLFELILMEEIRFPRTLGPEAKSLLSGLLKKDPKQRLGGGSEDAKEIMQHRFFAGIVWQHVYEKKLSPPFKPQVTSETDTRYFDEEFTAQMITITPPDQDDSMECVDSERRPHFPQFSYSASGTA

| Compound | Activity (Caco-2 [1]) | Activity (Caco-2 [2]) | Activity (Caco-2 [3]) | Activity (Caco-2 [4]) | Activity (Caco-2 [5]) | inhibition [6] | Activity (Caco-2 [7]) | inhibition [8] | Activity [9] | Activity [10] | Activity (Caco-2 [11]) | Activity [12] | Activity [13] | Activity [14] | Activity (Caco-2 [15]) | Activity (Caco-2 [16]) | Activity (Caco-2 [17]) | Activity (Caco-2 [18]) |
| --- | --- | --- | --- | --- | --- | --- | --- | --- | --- | --- | --- | --- | --- | --- | --- | --- | --- | --- |
| C=C(C)[C@]12C[C@@H](C)[C@@]34O[C@](/C=C/C=C/CCCCCCCCC)(O[C@@H]1[C@@H]3[C@@H]1O[C@]1(CO)[C@@H](O)[C@]1(O)C(=O)C(C)=C[C@H]14)O2 | Active | inactive | Active | inactive | inactive | Active | Active | inactive | Active | Active | inactive | Active | Non-Toxic | Active | Active | inactive | Active | inactive |
| C=C(C)[C@]12C[C@@H](C)[C@@]34O[C@](/C=C/[C@@H]5O[C@H]5CCCCCCCCC)(O[C@@H]1[C@@H]3[C@@H]1O[C@]1(CO)[C@@H](O)[C@]1(O)C(=O)C(C)=C[C@H]14)O2 | Active | inactive | Active | inactive | inactive | Active | Active | inactive | Active | Active | inactive | Active | Non-Toxic | Active | Active | inactive | Active | inactive |
